# Source: PubChem
# Compounds with a hit are over-represented: about 2.3% of the library has one in this group of screens.
# Mcl-1 Bim block: human Bim-Mcl-1 interaction inhibition. Bead-based flow cytometry, Bim peptide-Mcl-1 binding. inhibition, % at 10 µM. hit rate 0.1% among 190,000. AID 1009; in the data active means inhibition above about 40%;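 further: 0% = no compound tracer wells and 100% = peptide blocker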
# Target sequence (Q07820 whole entry, looked up): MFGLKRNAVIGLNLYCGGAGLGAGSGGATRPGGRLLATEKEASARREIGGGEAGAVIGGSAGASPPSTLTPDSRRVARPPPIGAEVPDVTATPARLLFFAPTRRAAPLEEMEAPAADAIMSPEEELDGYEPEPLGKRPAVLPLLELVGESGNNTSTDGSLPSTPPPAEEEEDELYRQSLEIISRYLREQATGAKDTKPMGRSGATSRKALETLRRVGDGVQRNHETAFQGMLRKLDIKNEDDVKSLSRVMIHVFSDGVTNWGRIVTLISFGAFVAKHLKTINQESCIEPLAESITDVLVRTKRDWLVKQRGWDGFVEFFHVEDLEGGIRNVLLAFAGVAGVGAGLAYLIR
# Pemphigus Ab inh: blocks pemphigus antibody binding to human desmoglein-3 | binding (percent of control), % at 10 µM | hit rate 0.48% among 310,000 | P32926 | AID 588358 | DSG3-coupled beads, scFv-anti-DSG3-GFP binding, flow cytometry; stronger effect = lower value;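 active means binding more than 3 SD below its plate's average and above zero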
# T cell HTS: modulates CD8 T cell binding to vesicles; 2C CD8+ T cell-vesicle binding, flow cytometry; stronger effect = lower value; response (vesicle binding), % at 7 µM; hit rate 0.068% among 330,000;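 active means response, share of CD8 T cells binding vesicles, and their 90th percentile fluorescence all below set limits, cut at about 80% in these data, passing the limit was not always enough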;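 further: values below 100% mean blocked vesicle binding to the CD8+ T cells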
#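 Also added: QL9-peptide-loaded Drosophila micro-vesicles bearing Ld, ICAM-1 and B7-1; Test system: purified 2C TCR transgenic mouse naive CD8+ T cells; Measured by: cytometric PE anti-B7-1 and Alexa647 anti-CD8 signals after 1% paraformaldehyde fixation; Timing: binding step 1.5 h, 37 °C, antibody labelling 20 min, ice.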
# Mcl1-Bid inh: Mcl-1/Bid interaction inhibition | TR-FRET Mcl-1/Bid-Dy647 peptide binding, 1536-well | hit rate 0.97% among 220,000 | inhibition, % at 21.7 µM | AID 1021 | Q07820;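 active means compounds that cut the binding signal by more than half at the single screening dose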;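 further: His-tagged Mcl-1 with europium anti-His antibody binding Bid BH3 peptide; 0% = Mcl-1 plus peptide wells and 100% = peptide-only wells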
# Mcl1-Noxa inh: disrupts binding of human Mcl-1 to Noxa peptide; inhibition, % at 21.7 µM; AID 1022; TR-FRET Mcl-1/Noxa peptide binding, 2 h; hit rate 1.5% among 220,000;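 active means compounds that cut the protein-peptide binding signal by more than 50% relative to plate controls in a single-dose test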;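 further: His-tagged Mcl-1 with rhodamine Noxa BH3 peptide and terbium anti-His antibody; 0% = Mcl-1 plus Noxa peptide wells and 100% = peptide-only wells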
# MCL1-BIM inh: inhibitors of human MCL1 binding to BIM-BH3 peptide | inhibition, % at 10.9 µM | GST-MCL1 / FITC-Bim-BH3 fluorescence polarization | AID 2057 | hit rate 0.68% among 320,000 | Q07820;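 active means inhibition above the mean inhibition of all tested compounds plus 3 SD, set per campaign, cut at about 40% in these data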;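 further: 0% = DMSO wells and 100% = unlabeled Bim-BH3 peptide control; higher means more loss of mP so more displacement of Bim peptide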
# Active calls of the source: *; i = inactive; · = no result given.
SMILES,Mcl-1 Bim block,Pemphigus Ab inh,T cell HTS,Mcl1-Bid inh,Mcl1-Noxa inh,MCL1-BIM inh
Cc1nc(-c2ccc([N+](=O)[O-])cc2)nc2[nH]ccc(=O)c12,·,100,147,·,·,·
COC/C=C/C1=CC2=CC(=O)C(C)(OC(=O)c3cnc4ccccc4n3)C(=O)C2=CN1c1ccccc1 (centres undefined),·,·,444,-55,36,34
COc1ccc(NC(=O)Cn2nnc(C(=O)NCc3ccc(C)cc3)c2N)cc1Cl,·,92,480,·,·,-2
OCCN1CCN(C(c2cccs2)c2ccc3cccnc3c2O)CC1 (centres undefined),4,·,·,82*,95*,·
CC(=O)NNC(=O)c1sc(=S)n2c1[nH]c(=O)c1sccc12,-7,49,189,-20,68*,26
Cc1cc(Cl)ccc1N=c1ssnc1Cl,-1,53*,196,-10,25,3
Cc1c(-n2c(O)c(C3=c4ccccc4=NC3=O)sc2=S)c(=O)n(-c2ccccc2)n1C,-1,108,138,32,53*,16
COC(=O)C(CC(C)C)NC(=O)c1ccc(F)cc1 (centres undefined),-2,96,593,98*,-8,1
Fc1ccccc1-c1nc2ccccc2[nH]1,-2,102,704,-33,-13,7
O=C(NCc1cccs1)Nc1cccc(Cl)c1,·,9.4*,148,·,·,-9
CCO/C=C1\SC(=S)N(c2ccc(Cl)cc2)C1=O,·,98,187,-2,-4,20
CCN1CCCc2cc(CN(CCN3CCOCC3)C(=S)Nc3ccc(OC)cc3)ccc21,-3,98,194,-92,50,9
Cc1noc(C)c1NC(=O)Nc1cccc2c1O[C@H](CN(C)S(=O)(=O)c1cccs1)[C@@H](C)CN([C@H](C)CO)C2=O,·,97,0,·,·,·
COc1cccc(C(=O)NNC(=O)c2ccc3ccccc3c2O)c1,·,·,520,·,·,4
O=C1CC(c2ccccc2)NN1 (centres undefined),·,100,621,·,·,-5
O=C(CNC(=O)c1ccc(Br)cc1)NCc1cccnc1,·,90,342,·,·,1
O=C1C(Cl)=C(N2CCCCC2)C(=O)C(Cl)=C1c1cnc(N2CCCCC2)s1,62*,84,·,65*,109*,·
Cc1ccc(C(=O)N/C(=C\c2cn(S(=O)(=O)N(C)C)c3ccccc23)C(=O)NCCCN2CCOCC2)cc1,·,114,432,·,·,0
Cc1ccc(CNC(=O)CSc2nc3ccccc3[nH]2)cc1,·,116,419,·,·,-14
COCCN=c1scc(-c2ccco2)n1/N=C/c1ccc(O)c(O)c1O,7,107,290,3,103*,11
CCCCOc1ccc(C(=O)NCCC(=O)NCCCC(=O)OCC)cc1,·,115,i,94*,3,1
CS(=O)(=O)Nc1cccc(-c2cnc3ccccc3n2)c1,·,92,228,·,·,-1
CC(C)(C)NC(=O)C[C@H]1C[C@H](C(=O)N2CCCCC2)[C@@]2(C)c3[nH]c4ccc(Cl)cc4c3CCN2C1=O,·,105,·,·,·,·
Oc1ccc(/C=N/NC(=S)Nc2cccnc2)c(O)c1O,·,53*,·,-3,102*,·
COc1ccc(-c2cn3nc(SCC(=O)NCC4CCCO4)ccc3n2)cc1 (centres undefined),·,·,360,·,·,2
SMILES,Mcl-1 Bim block,Pemphigus Ab inh,T cell HTS,Mcl1-Bid inh,Mcl1-Noxa inh,MCL1-BIM inh
O=c1oc(-c2ccc(O)c(O)c2)cc2cccc(O)c12,·,·,281,·,·,·
COc1cccc(-c2nc3ccc(C(=O)NC(C)Cc4cccnc4)cc3o2)c1 (centres undefined),·,102,182,·,·,11
O=C(CSc1nc(O)cc(=O)n1-c1ccccc1)Nc1ccc2c3c(cccc13)CC2,-2,41*,155,-61,30,10
Cn1cc(Cl)c(C(=O)Nc2nc3ccc([N+](=O)[O-])cc3s2)n1,-1,88,547,52*,62*,7
N#Cc1c(NC(=O)c2cccc(S(=O)(=O)Nc3ccc(C(=O)O)cc3)c2)sc2c1CCCC2,·,101,40,1,77*,19
CC(OC(=O)c1ccc2c(c1)C(=O)N(Cc1ccncc1)C2=O)C(=O)Nc1cccc(Cl)c1Cl (centres undefined),-6,116,190,64*,1,-15
Fc1cccc(NC(=S)NNc2c3ccccc3nc3ccccc23)c1,1,·,·,-19,80*,·
COc1cc(OC)c(-c2nn3c(-c4ccco4)nnc3s2)cc1OC,4,103,·,-8,64*,·
Cn1nc(C(=O)NNC(=O)c2ccc(Cl)c(S(N)(=O)=O)c2)c2ccccc2c1=O,·,99,279,·,·,8
CCCCOc1ccc(C2C3CN(C(=O)OCC)CC=C3C(C#N)=C(N)C2(C#N)C#N)cc1OC (centres undefined),-2,120,219,-9,15,-8
CC1(C)CC(=O)C(C=Nc2cccnc2)=C(O)C1,-3,93,325,-15,-3,4
N#Cc1c(N2CCN(c3ccc(F)cc3)CC2)nc(N)c2c(N)nc3c(c12)CC(=O)N3C1CC1,4,89,·,-6,55*,·
C=CCn1c(=S)[nH]c2sc3c(c2c1=O)CCC3,-4,82,·,-56,56*,·
Cc1cc(C)c(C)c(S(=O)(=O)N2CCC(C(=O)Nc3ccncc3)CC2)c1C,·,111,i,·,·,-2
CCOc1ccc(S(=O)(=O)NC(Cc2cnc[nH]2)C(=O)O)cc1 (centres undefined),-2,8.8*,191,-6,-2,-2
CCOC(=O)C1=C(N)n2c(s/c(=C\c3cccnc3)c2=O)=C(C(=O)OC)C1c1cccnc1 (centres undefined),·,88*,584,·,·,5
CCN(c1ccccc1)S(=O)(=O)c1ccc2[nH]cc(C(=O)N3CCOCC3)c(=O)c2c1,0,107,386,57*,-1,4
CC(C)CC1NC(=O)N(CC(=O)c2ccc3c(c2)OCCO3)C1=O (centres undefined),-1,104,526,-4,98*,-1
O=c1[nH]c(C2CCN(S(=O)(=O)c3ccccc3)CC2)nc2c1nnn2Cc1ccc2c(c1)OCCO2,·,88,377,·,·,0
CCOC(=O)c1sc(N)nc1-c1ccccc1,1,99,774,-5,5,5
Cc1ccc(-c2ccc3c(c2)O[C@H](CN(C)Cc2cncnc2)[C@@H](C)CN([C@H](C)CO)S3(=O)=O)cc1,·,103,·,·,·,·
O=C1/C(=C\c2cccc([N+](=O)[O-])c2O)SC(=S)N1Cc1ccccc1,·,105,0,·,·,25
Cc1noc(NS(=O)(=O)c2ccc(NC(=O)c3cc4ccccc4o3)cc2)c1C,·,98,369,·,·,·
O=C(CCn1cccn1)N1CCCC(Nc2ccc(F)c(F)c2)C1 (centres undefined),·,99,·,·,·,·
Cc1ccc2c(Cl)cc(Cl)c(OCC(=O)NCc3ccco3)c2n1,1,·,·,30,94*,·
